Screens from PubChem.
dFosB act-1 = activators of mouse delta FosB homodimer. P13346. purified delta FosB, TAMRA-CDK5 oligo fluorescence polarization; percent of positive-control signal above neutral wells. activation, % at 25 µM. 0.99% of 340,000 active. AID 493131;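 active means mean activation above about 17%, with every replicate also reaching it, limit read from the data, passing the limit was not always enough; inconclusive means only one of the two conditions met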
DYRK1A inh = inhibitors of rat Dyrk1A kinase. ADP-Glo luminescence, NFATc1 peptide. 0.43% of 310,000 active. AID 504441. inhibition, % at 12.5 µM. Q63470; in the data active means inhibition above about 50%;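 further: plate controls were vehicle with enzyme for no effect and no enzyme for full effect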
CDK5 p35 inh = CDK5/p35 (human) kinase inhibition; Q00535+Q15078; Recombinant CDK5/p35, ADP-Glo luminescence, 60 min; inhibition, % at 10 µM; 0.01% of 330,000 active; AID 488839;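 active means highest replicate inhibition of at least 50% and at least 75% of replicates reaching 50%; inconclusive means only one of the two criteria met; inactive means both criteria failed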;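 further: plate controls were DMSO neutral control for no effect and GW8510 at 10 µM for full effect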
Target sequence (Q00535 whole entry, looked up): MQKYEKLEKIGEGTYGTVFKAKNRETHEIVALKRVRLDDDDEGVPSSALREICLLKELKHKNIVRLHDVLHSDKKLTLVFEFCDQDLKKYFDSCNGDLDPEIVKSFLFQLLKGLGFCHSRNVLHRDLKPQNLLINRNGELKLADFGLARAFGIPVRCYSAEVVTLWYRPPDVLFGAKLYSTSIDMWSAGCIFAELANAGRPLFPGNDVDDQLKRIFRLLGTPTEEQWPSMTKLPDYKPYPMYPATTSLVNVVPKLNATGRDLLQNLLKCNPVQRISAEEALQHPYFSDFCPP
Target sequence (Q15078 whole entry, looked up): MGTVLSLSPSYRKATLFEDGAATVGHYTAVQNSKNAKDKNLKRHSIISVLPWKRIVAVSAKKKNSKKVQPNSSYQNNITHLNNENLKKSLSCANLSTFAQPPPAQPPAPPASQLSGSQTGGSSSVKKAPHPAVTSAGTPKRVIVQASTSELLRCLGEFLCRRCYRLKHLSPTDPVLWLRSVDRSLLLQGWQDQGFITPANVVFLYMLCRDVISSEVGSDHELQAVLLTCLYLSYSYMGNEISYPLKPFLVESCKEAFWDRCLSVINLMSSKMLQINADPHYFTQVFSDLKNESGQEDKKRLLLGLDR
CAL PDZ FP-1 = inhibitors of human CAL PDZ peptide binding; Q9HD26; purified CAL PDZ, TMR-peptide fluorescence polarization, 1 h; inhibition, % at 24.9 µM; 0.92% of 300,000 active; AID 602252;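 active means mean inhibition of at least 30% with at least half of replicates also reaching 30%; inconclusive means no clear call, values can overlap the other calls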;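 further: 0% = DMSO neutral control and 100% = excess unlabeled competitor peptide PRC23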
CAL PDZ FP-2 = inhibitors of human CAL PDZ peptide binding; purified CAL PDZ, TMR-peptide fluorescence polarization, 1 h; AID 504414; 0.02% of 330,000 active; inhibition, % at 20 µM; Q9HD26;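 active means highest replicate inhibition of at least 40%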;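 further: plate controls were DMSO neutral control wells for no effect and unlabeled competitor peptide control wells for full effect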
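Control set: unlabelled peptide and DMSO controls / Material: purified CerCALP PDZ construct / Timing: 1 h incubation at room temperature before polarization reading / Doses: 20 µM, one dose / Detection: fluorescence polarization (mP)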
Rtt109 HAT inh = C. albicans Rtt109 histone acetyltransferase inhibition; 0.16% of 330,000 active; inhibition, % at 34.9 µM; purified Rtt109/Vps75, ThioGlo CoA-SH fluorescence, 4 h;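 active means inhibition of at least 50% in every replicate; inconclusive means best replicate reaches 50% inhibition but some replicates fall short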
dFosB act-2 = activators of mouse delta FosB homodimer DNA binding. shares compounds with dFosB act-1. purified delta FosB, TAMRA-CDK5 oligo fluorescence polarization; normalised: neutral wells 0, positive control 100. activation, % at 24.9 µM. 2,400 tested, under 10 active;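 active means highest replicate activation at or above 34% and every replicate reaching that threshold; inconclusive means meets only one of the two criteria; inactive means meets neither criterion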;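 further: higher polarization means more probe DNA bound by delta FosB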
Starred values were filed as active, the others as inactive; u = inconclusive; x = not tested or not shown. Hits are enriched below; roughly 2.2% of the tested compounds scored in any of these assays.

SMILES	dFosB act-1	DYRK1A inh	CDK5 p35 inh	CAL PDZ FP-1	CAL PDZ FP-2	Rtt109 HAT inh	dFosB act-2
O=C(CCl)Nc1ccc(N2CCCCCC2)cc1	1.1	-0.3	1.6	-2.3	-0.3	5.6	x
COCCCn1c(SCC(=O)NC2CCCC2)nnc1-c1cccs1	-1.9	-0.8	0.5	x	0.1	-3.3	x
CCSC1=C(C#N)C2(CCCCC2)C(C#N)C(=O)N1 (stereo not given)	5.0	-2.9	-0.1	-2.0	-1.0	5.9	x
COC(=O)c1cc(OC)c(OC)cc1NC(=O)c1cc(OC)cc(OC)c1	23.2*	0.3	-0.2	-2.0	-2.9	-12.2	-4.2
O=C(Cn1nc(C(=O)O)c2ccccc2c1=O)Nc1cccc(S(=O)(=O)N2CCCCC2)c1	28.3*	-3.2	-1.6	-4.4	-1.4	-1.0	7.8
Clc1ccc(-c2ccnc(Oc3cc(Cl)ccc3Cl)n2)cc1	18.9*	0.1	0.9	-2.5	-1.0	4.6	-7.0
Cc1cccc(NC(=O)CCC2CCN(C(=O)C3CC=CCC3)CC2)c1 (stereo not given)	-8.7	1.0	0.6	-1.5	0.1	3.0	x
CCOc1ccc2[nH]c3c(=O)n(CCc4ccc(OC)cc4)cnc3c2c1	18.3*	-2.7	0.2	-0.8	-1.4	4.1	-1.4
Cc1ccc(OCC(=O)NNC(=O)CCC(=O)NCc2ccccc2)cc1	5.8	5.5	-1.2	x	0.0	-3.5	x
O=C(COC(=O)COc1ccccc1)Nc1ccc(Br)cc1F	2.1	-4.7	-0.8	0.4	-0.2	2.6	x
CCOc1ccc(-n2c(SCC(=O)Nc3cc(C)on3)nc3c([nH]c4ccccc43)c2=O)cc1	41.1*	1.7	0.3	-2.1	0.0	3.6	2.6
O=C(NC1=NCCS1)c1cccs1	26.8*	4.0	-3.0	-26.7	-0.6	7.9	2.2
CC1(c2ccc3ccccc3c2)NC(=O)N(CC(=O)N2CCN(S(=O)(=O)c3ccccc3F)CC2)C1=O (stereo not given)	-2.8	x	-1.8	x	-0.4	-1.5	x
CCOc1ccc(NC(=O)CNC(=O)c2nn(-c3ccc(OC)c(OC)c3)c(=O)c3ccccc23)cc1	75.8*	-2.9	-1.3	3.3	-2.6	-6.8	1.2
CCOC(=O)c1csc(NC(=O)CN2CCOCC2)n1	-0.4	-2.9	1.1	-0.5	0.1	6.0	x
Cc1onc(-c2c(Cl)cccc2Cl)c1C(O)c1ccccc1 (stereo not given)	-2.5	-2.7	0.4	45.7*	x	-6.1	x
C[C@H](NC(N)=O)C(=O)Nc1ccc(N2CCOCC2)c(S(=O)(=O)Nc2ccc(Cl)cc2)c1	-14.7	-6.0	-1.0	2.6	-0.9	-11.7	x
COc1ccc(OC)c(NC(=O)CN2C(=O)NC(C)(c3ccc4c(c3)OCCO4)C2=O)c1 (stereo not given)	-9.0	7.9	-1.1	x	0.5	1.0	x
O=C(CN1C(=O)S/C(=C\c2ccc(Cl)cc2)C1=O)NNC(=O)c1ccccc1O	26.0*	-4.8	-2.3	-1.4	-1.4	x	2.2
CC1CCC2=NN(C(=O)c3ccco3)C(O)(C(F)(F)F)C2C1 (stereo not given)	-10.6	-2.8	-1.4	-0.4	0.2	4.1	x
CCCCNC(=O)CCC(=O)Nc1ccc2nc(N3CCN(C)CC3)cc(C)c2c1	-4.8	0.1	0.6	2.2	0.3	-3.0	x
O=C(COC(=O)CNC(=O)c1ccc(Br)cc1)Nc1nnc(-c2ccccc2)o1	20.5*	-4.2	-0.7	-1.8	-2.0	3.3	-1.1
COc1ccc(CNCCC(c2ccc(F)cc2)c2ccc(OC)cc2)cc1 (stereo not given)	20.7*	2.4	1.3	-1.7	-3.5	13.0	4.4
CC(=O)Nc1ccc(NC(=O)CNC(=O)c2sc3ccccc3c2Cl)cc1	42.1*	1.3	-0.1	-3.3	-2.1	12.8	1.4
CCc1nnc2n1N=C(c1ccc(-c3cc(Cl)ccc3Cl)o1)CS2	29.6*	2.2	-0.1	1.4	-0.2	7.1	-1.0
SMILES	dFosB act-1	DYRK1A inh	CDK5 p35 inh	CAL PDZ FP-1	CAL PDZ FP-2	Rtt109 HAT inh	dFosB act-2
CC(=O)c1ccc(OCC(=O)N2CCN(S(=O)(=O)c3ccc(C)cc3C)CC2)cc1	-7.2	-3.3	-2.0	-1.1	-3.9	17.5	x
CN1CCN(C(=O)c2cc(Br)cn2C)CC1	-2.1	-7.5	-0.7	1.6	0.6	5.3	x
COc1ccc(CCNc2ccc(C(CC(N)=O)NC(=O)c3ccccc3)cc2[N+](=O)[O-])cc1 (stereo not given)	31.9*	3.1	0.8	-6.3	0.0	-1.0	-1.6
Cc1cc(N2CCCC2)nc2ccc(NC(=S)NCCCN3CCC(C)CC3)cc12	46.1*	2.4	-0.5	-3.5	-1.0	-7.5	2.3
COc1ccc2nc(NC(=O)Nc3cccc4ccccc34)sc2c1	56.7*	-5.0	-1.1	-3.0	-1.2	-3.8	0.7
NC1=NC[C@H](c2ccccc2)N1CCc1cccc(F)c1	-2.1	1.1	0.5	0.3	-1.5	5.7	x
O=C(COC(=O)c1ccc(S(=O)(=O)N2CCCCC2)cc1)Nc1ccccc1	20.7*	x	0.6	2.6	-0.1	16.4	2.1
O=C(NCc1nnc2c(C(F)(F)F)cc(Cl)cn12)c1ccc(Br)o1	-12.4	1.6	0.8	-2.0	-2.9	-1.8	x
COc1ccc(-c2cc(C(=O)Nc3cc(C)nn3-c3ccccc3)no2)cc1	22.6*	4.9	2.0	-4.3	1.4	-0.1	-2.7
COc1ccc(N(CC(=O)NC2CCS(=O)(=O)C2)S(=O)(=O)c2ccc(Cl)c(Cl)c2)cc1 (stereo not given)	43.2*	16.6	0.0	-19.5	-1.3	12.0	2.5
COc1cccc(CNC(=O)c2ccncc2)c1	-0.7	3.2	-1.1	-2.6	-1.4	19.0	x
COc1ccc(-c2cc(C(=O)Nc3ccc(C(N)=O)cc3)c3ccccc3n2)cc1	37.2*	0.3	-0.5	-3.2	-3.3	-22.0	7.8
CC1CN(CCCCOc2ccc(C(C)C)cc2)CC(C)O1 (stereo not given)	-6.6	-8.4	-3.5	1.6	-1.8	-0.8	x
Cc1cc(=O)[nH]c(SCC(=O)c2ccccc2)c1C#N	0.7	10.2	-0.6	0.5	-1.3	-2.3	x
COc1ccc(C(=O)COC(=O)c2ccc(NC(C)=O)cc2)cc1[N+](=O)[O-]	-5.0	-2.6	-1.3	-4.4	-1.4	4.5	x
